According to ChEMBL document CHEMBL4043303, “Development of Novel Melanocortin Receptor Agonists Based on the Cyclic Peptide Framework of Sunflower Trypsin Inhibitor-1” (J Med Chem, 2018):

Columns and labels:
[1] = target: T1, Melanocyte-stimulating hormone receptor (Homo sapiens, UniProt Q01726); assay: Displacement of [125I]-NDP-alpha-MSH from human MC1R LBD expressed in HEK293 cell membranes incubated for 16 to 23 hrs in dark by scintillation proximity assay; set-up: concentration or dose not given beside the values; details: for inhibition: concentration not given here
Melanocortin receptor 3 [2] = target: T2, Melanocortin receptor 3 (Homo sapiens, UniProt P41968); assay: Displacement of [125I]-NDP-alpha-MSH from human MC3R LBD expressed in HEK293 cell membranes incubated for 16 to 23 hrs in dark by scintillation proximity assay; set-up: concentration or dose not given beside the values; details: for inhibition: concentration not given here
T2 sequence (P41968 whole entry, the tested form may be a part): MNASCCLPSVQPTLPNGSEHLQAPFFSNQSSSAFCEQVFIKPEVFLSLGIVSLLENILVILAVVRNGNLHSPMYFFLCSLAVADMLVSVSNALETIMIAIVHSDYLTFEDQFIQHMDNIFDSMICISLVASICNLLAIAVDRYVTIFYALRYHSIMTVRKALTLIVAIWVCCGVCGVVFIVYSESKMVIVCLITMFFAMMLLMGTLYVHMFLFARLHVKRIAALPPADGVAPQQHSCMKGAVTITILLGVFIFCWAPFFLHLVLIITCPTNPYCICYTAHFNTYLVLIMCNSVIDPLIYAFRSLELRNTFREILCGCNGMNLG

Melanocortin receptor 4 [3] = target: T3, Melanocortin receptor 4 (Homo sapiens, UniProt P32245); assay: Displacement of [125I]-NDP-alpha-MSH from human MC4R LBD expressed in HEK293 cell membranes incubated for 16 to 23 hrs in dark by scintillation proximity assay; set-up: concentration or dose not given beside the values; details: for inhibition: concentration not given here
T3 sequence (P32245 whole entry, the tested form may be a part): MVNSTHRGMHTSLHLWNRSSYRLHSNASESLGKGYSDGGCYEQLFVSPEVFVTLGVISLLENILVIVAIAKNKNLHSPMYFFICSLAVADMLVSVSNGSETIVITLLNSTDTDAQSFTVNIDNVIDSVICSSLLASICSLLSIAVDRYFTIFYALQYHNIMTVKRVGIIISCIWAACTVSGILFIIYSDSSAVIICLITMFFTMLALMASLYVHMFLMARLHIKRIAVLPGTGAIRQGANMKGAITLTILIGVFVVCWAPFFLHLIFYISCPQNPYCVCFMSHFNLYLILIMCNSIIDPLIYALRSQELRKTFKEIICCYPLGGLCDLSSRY

Melanocortin receptor 5 = Melanocortin receptor 5 (Homo sapiens, UniProt P33032); assay: Displacement of [125I]-NDP-alpha-MSH from human MC5R LBD expressed in HEK293 cell membranes incubated for 16 to 23 hrs in dark by scintillation proximity assay; set-up: concentration or dose not given beside the values; details: for inhibition: concentration not given here
Sequence of Melanocortin receptor 5 (P33032 whole entry, the tested form may be a part): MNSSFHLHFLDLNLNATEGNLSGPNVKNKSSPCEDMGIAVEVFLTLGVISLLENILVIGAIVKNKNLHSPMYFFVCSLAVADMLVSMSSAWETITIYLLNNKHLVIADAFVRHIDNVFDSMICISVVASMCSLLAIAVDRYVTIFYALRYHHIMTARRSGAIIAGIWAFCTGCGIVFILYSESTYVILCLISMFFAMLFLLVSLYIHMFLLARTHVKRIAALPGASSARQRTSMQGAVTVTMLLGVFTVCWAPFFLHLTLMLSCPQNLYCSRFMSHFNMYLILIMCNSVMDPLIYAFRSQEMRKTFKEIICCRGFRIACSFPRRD

[4] = target: T1, Melanocyte-stimulating hormone receptor; assay: Agonist activity at human MC1R expressed in low doxycyclin-treated HEK293 cell membranes assessed as increase in cAMP production after 45 mins by HTRF method; assay type: functional, cell-based
Melanocortin receptor 3 [5] = target: T2, Melanocortin receptor 3; assay: Agonist activity at human MC3R expressed in low doxycyclin-treated HEK293 cell membranes assessed as increase in cAMP production after 45 mins by HTRF method; assay type: functional, cell-based; set-up: concentration or dose not given beside the values
Method in brief: (§1)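 T-REx-293 cells stably expressing doxycycline-inducible human MC1R, MC3R or MC4R; expression induced 24 h with 0.1 ng/mL (low) or 10 ng/mL (high, MC4R only) doxycycline. 1000 cells/well in HBSS, 20 mM HEPES pH 7.4, 0.1% BSA, 1 mM IBMX; stimulated at 37 °C. Time-resolved FRET cAMP read-out normalized to NDP-α-MSH maximum.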

Melanocortin receptor 4 [6] = target: T3, Melanocortin receptor 4; assay: Agonist activity at human MC4R expressed in low doxycyclin-treated HEK293 cell membranes assessed as increase in cAMP production after 45 mins by HTRF method; assay type: functional, cell-based; method in brief: as §1
Melanocortin receptor 4 [7] = target: T3, Melanocortin receptor 4; assay: Agonist activity at human MC4R expressed in high doxycyclin-treated HEK293 cell membranes assessed as increase in cAMP production after 15 mins by HTRF method; assay type: functional, cell-based; method in brief: as §1
[8] = Solubility of the compound in water at 1 mM; assay type: physicochemical; details: buffer, 1000 µM

Compound: CC[C@H](C)[C@@H]1NC(=O)[C@@H]2CCCN2C(=O)[C@H](Cc2c[nH]c3ccccc23)NC(=O)[C@H](CCCNC(=N)N)NC(=O)[C@@H](Cc2ccccc2)NC(=O)[C@H](Cc2cnc[nH]2)N(C)C(=O)[C@H]([C@@H](C)O)NC(=O)[C@@H]2CSSC[C@H](NC1=O)C(=O)N[C@@H](Cc1ccccc1)C(=O)N1CCC[C@H]1C(=O)N[C@@H](CC(=O)O)C(=O)NCC(=O)N[C@@H](CCCNC(=N)N)C(=O)N2
- inhibition [1]: 100%
- inhibition (Melanocortin receptor 3 [2]): 100%
- inhibition (Melanocortin receptor 4 [3]): 100%
- inhibition (Melanocortin receptor 5): 100%
- Activity [4]: 100%
- Activity (Melanocortin receptor 3 [5]): 100%
- Activity (Melanocortin receptor 4 [6]): 100%
- Activity (Melanocortin receptor 4 [7]): 100%
- solubility [8]: Soluble

Compound: CC[C@H](C)[C@@H]1NC(=O)[C@@H]2CCCN2C(=O)[C@H](Cc2c[nH]c3ccccc23)NC(=O)[C@H](CCCNC(=N)N)N(C)C(=O)[C@@H](Cc2ccccc2)NC(=O)[C@H](Cc2cnc[nH]2)NC(=O)[C@H]([C@@H](C)O)NC(=O)[C@@H]2CSSC[C@H](NC1=O)C(=O)N[C@@H](Cc1ccccc1)C(=O)N1CCC[C@H]1C(=O)N[C@@H](CC(=O)O)C(=O)NCC(=O)N[C@@H](CCCNC(=N)N)C(=O)N2
- inhibition [1]: 100%
- inhibition (Melanocortin receptor 3 [2]): 100%
- inhibition (Melanocortin receptor 4 [3]): 100%
- inhibition (Melanocortin receptor 5): 100%
- Activity [4]: 100%
- Activity (Melanocortin receptor 3 [5]): 100%
- Activity (Melanocortin receptor 4 [6]): 100%
- Activity (Melanocortin receptor 4 [7]): 100%
- solubility [8]: Soluble

Compound: CC[C@H](C)[C@@H]1NC(=O)[C@@H]2CCCN2C(=O)[C@H](Cc2c[nH]c3ccccc23)N(C)C(=O)[C@H](CCCNC(=N)N)N(C)C(=O)[C@@H](Cc2ccccc2)NC(=O)[C@H](Cc2cnc[nH]2)NC(=O)[C@H]([C@@H](C)O)NC(=O)[C@@H]2CSSC[C@H](NC1=O)C(=O)N[C@@H](Cc1ccccc1)C(=O)N1CCC[C@H]1C(=O)N[C@@H](CC(=O)O)C(=O)NCC(=O)N[C@@H](CCCNC(=N)N)C(=O)N2
- inhibition [1]: 100%
- inhibition (Melanocortin receptor 3 [2]): 100%
- inhibition (Melanocortin receptor 4 [3]): 100%
- inhibition (Melanocortin receptor 5): 100%
- Activity [4]: 100%
- Activity (Melanocortin receptor 3 [5]): 100%
- Activity (Melanocortin receptor 4 [6]): 100%
- Activity (Melanocortin receptor 4 [7]): 100%
- solubility [8]: Soluble

Compound: CC[C@H](C)[C@@H]1NC(=O)[C@@H]2CCCN2C(=O)[C@@H]2CCCN2C(=O)[C@H]([C@@H](C)CC)NC(=O)[C@H](CO)NC(=O)[C@H](C)NC(=O)[C@H]([C@H](C)O)NC(=O)[C@@H]2CSSC[C@H](NC1=O)C(=O)N[C@@H](Cc1cnc[nH]1)C(=O)N[C@@H](Cc1ccccc1)C(=O)N[C@@H](CCCNC(=N)N)C(=O)N[C@@H](Cc1c[nH]c3ccccc13)C(=O)N[C@@H](CCCNC(=N)N)C(=O)N2
- Ki [1]: 0.363 µM
- inhibition [1]: 100%
- Ki (Melanocortin receptor 3 [2]): 23.4 µM
- inhibition (Melanocortin receptor 3 [2]): 100%
- Ki (Melanocortin receptor 4 [3]): 25.1 µM
- inhibition (Melanocortin receptor 4 [3]): 100%
- IC50 (Melanocortin receptor 5): 4.07 µM
- inhibition (Melanocortin receptor 5): 100%
- Activity [4]: 100%
- EC50 [4]: 0.0417 µM
- Activity (Melanocortin receptor 3 [5]): 100%
- EC50 (Melanocortin receptor 3 [5]): 2.14 µM
- Activity (Melanocortin receptor 4 [6]): 100%
- EC50 (Melanocortin receptor 4 [6]): > 100 µM
- Activity (Melanocortin receptor 4 [7]): 100%
- EC50 (Melanocortin receptor 4 [7]): 3.09 µM
- solubility [8]: Soluble

Compound: CC[C@H](C)[C@@H]1NC(=O)[C@@H]2CCCN2C(=O)[C@H](Cc2c[nH]c3ccccc23)NC(=O)[C@H](CCCNC(=N)N)NC(=O)[C@@H](Cc2ccccc2)NC(=O)[C@H](Cc2cnc[nH]2)NC(=O)[C@H]([C@@H](C)O)NC(=O)[C@@H]2CSSC[C@H](NC1=O)C(=O)N[C@@H](Cc1ccccc1)C(=O)N1CCC[C@H]1C(=O)N[C@@H](CC(=O)O)C(=O)NCC(=O)N[C@@H](CCCNC(=N)N)C(=O)N2
- inhibition [1]: 100%
- inhibition (Melanocortin receptor 3 [2]): 100%
- inhibition (Melanocortin receptor 4 [3]): 100%
- inhibition (Melanocortin receptor 5): 100%
- Activity [4]: 100%
- Activity (Melanocortin receptor 3 [5]): 100%
- Activity (Melanocortin receptor 4 [6]): 100%
- Activity (Melanocortin receptor 4 [7]): 100%
- solubility [8]: Soluble
